{"source": "ChEMBL document CHEMBL1144547", "about": "“Synthesis, antimalarial, antileishmanial, antimicrobial, cytotoxicity, and methemoglobin (MetHB) formation activities of new 8-quinolinamines” (Bioorg Med Chem, 2007)", "key": {"[1]": {"tested_on": "Pichia kudriavzevii", "experiment": "Antifungal activity against Candida krusei ATCC 6258 after 18 to 24 hrs", "assay_type": "functional, organism-based"}, "[2]": {"tested_on": "Leishmania donovani", "experiment": "Antileishmanial activity against Leishmania donovani promastigotes by Alamar blue assay", "assay_type": "functional, organism-based"}, "[3]": {"tested_on": "Cryptococcus neoformans", "experiment": "Antifungal activity against Cryptococcus neoformans ATCC 90113 after 68 to 72 hrs", "assay_type": "functional, organism-based"}, "[4]": {"tested_on": "Nakaseomyces glabratus", "experiment": "Antifungal activity against Candida glabrata ATCC 90030 after 18 to 24 hrs", "assay_type": "functional, organism-based"}, "[5]": {"tested_on": "Candida albicans", "experiment": "Antifungal activity against Candida albicans ATCC 90028 after 18 to 24 hrs", "assay_type": "functional, organism-based"}, "[6]": {"experiment": "Selectivity index, Ratio of IC50 in Vero cells to IC50 in chloroquine-resistant Plasmodium falciparum W2", "assay_type": "functional"}, "[7]": {"experiment": "Selectivity index, Ratio of IC50 in Vero cells to IC50 in chloroquine-sensitive Plasmodium falciparum D6", "assay_type": "functional"}, "[8]": {"tested_on": "Plasmodium falciparum", "experiment": "Antimalarial activity against chloroquine-resistant Plasmodium falciparum W2", "assay_type": "functional, organism-based"}, "[9]": {"tested_on": "Plasmodium falciparum", "experiment": "Antimalarial activity against chloroquine-sensitive Plasmodium falciparum D6", "assay_type": "functional, organism-based"}, "[10]": {"experiment": "Methemoglobin toxicity in human erythrocytes incubated with mouse liver microsomes assessed as MetHb formation at 20 ug/mL by biotransformation linked assay", "parameters": "species or system Erythrocyte, Microsome", "outline": "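Compound at 20 µg/mL co-incubated 1 h at 37 °C, shaking, with mouse liver microsomes (500 µg protein), human erythrocytes (50% hematocrit suspension), NADPH-regenerating system, KCl, in 100 mM potassium phosphate pH 7.4; cells pelleted, lysed in Triton X-100 phosphate buffer pH 7.8; MetHb relative to total Hb by Evelyn–Malloy spectrophotometry; % versus vehicle control.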"}, "[11]": {"tested_on": "Vero", "experiment": "Cytotoxicity against Vero cells upto 23.8 ng/ml by neutral red assay", "assay_type": "cell-based", "conditions": "chlorocebus sabaeus, in the assay text read “23.8 µg/ml” for “23.8 ng/ml”", "outline": "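Vero monkey kidney fibroblasts (ATCC), neutral red uptake read-out; compounds tested up to a highest concentration of 23.8 µg/mL.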"}, "[12]": {"tested_on": "Plasmodium berghei", "experiment": "Antimalarial activity as parasite elimination against Plasmodium berghei in mice (Mus musculus) at 100 mg/kg/day peroral dose over 4 days", "assay_type": "functional, organism-based", "outline": "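Mice, 6 per group, infected with drug-sensitive P. berghei; oral dosing on days 0–3 post infection (×4); vehicle-only and chloroquine 10 mg/kg/day×4 oral controls. Curative means no parasites and survival to day D+60; suppressive means negative parasitaemia to D+7.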"}, "[13]": {"tested_on": "Candida albicans", "experiment": "Antifungal activity against Candida albicans ATCC 90028 at 20 ug/mL after 18 to 24 hrs", "assay_type": "functional, organism-based"}}, "note": "The source made the active and inactive calls. No cut-off for these calls is given here.", "data": [{"smiles": "C[C@@H]1[C@H](O)[C@@H](C)/C=C/C=C/C=C/C=C/C=C/C=C/C=C/[C@H](O[C@@H]2O[C@H](C)[C@@H](O)[C@H](N)[C@@H]2O)C[C@@H]2O[C@](O)(C[C@@H](O)C[C@@H](O)[C@H](O)CC[C@@H](O)C[C@@H](O)CC(=O)O[C@H]1C)C[C@H](O)[C@H]2C(=O)O", "note": "[AMPHOTERICIN B]", "values": [{"measurement": "IC50", "setting": "[1]", "value": 0.6, "unit": "µg/mL"}, {"measurement": "IC90", "setting": "[2]", "value": 0.35, "unit": "µg/mL"}, {"measurement": "IC50", "setting": "[3]", "value": 0.75, "unit": "µg/mL"}, {"measurement": "MFC", "setting": "[3]", "value": 1.5, "unit": "µg/mL"}, {"measurement": "IC50", "setting": "[4]", "value": 0.07, "unit": "µg/mL"}, {"measurement": "MFC", "setting": "[4]", "value": 0.625, "unit": "µg/mL"}, {"measurement": "MIC", "setting": "[4]", "value": 0.31, "unit": "µg/mL"}, {"measurement": "IC50", "setting": "[5]", "value": 0.25, "unit": "µg/mL"}]}, {"smiles": "C[C@@H]1CC[C@H]2[C@@H](C)C(=O)O[C@@H]3O[C@@]4(C)CC[C@@H]1[C@]32OO4", "note": "[ARTEMISININ]", "values": [{"measurement": "Selectivity index", "setting": "[6]", "value": 2644}, {"measurement": "Selectivity index", "setting": "[7]", "value": 1565}, {"measurement": "IC50", "setting": "[8]", "value": 9, "unit": "ng/mL"}, {"measurement": "IC50", "setting": "[9]", "value": 0.0152, "unit": "µg/mL"}]}, {"smiles": "N=C(N)c1ccc(OCCCCCOc2ccc(C(=N)N)cc2)cc1", "note": "[PENTAMIDINE]", "values": [{"measurement": "IC50", "setting": "[2]", "value": 1, "unit": "µg/mL"}, {"measurement": "IC90", "setting": "[2]", "value": 3.8, "unit": "µg/mL"}]}, {"smiles": "COc1cc(NC(C)CCCN)c2ncccc2c1", "note": "(stereo not given) [PRIMAQUINE]", "values": [{"measurement": "Activity", "setting": "[10]", "value": 47.9, "unit": "%"}, {"measurement": "Activity", "setting": "[2]", "value": "inactive"}, {"measurement": "IC50", "setting": "[2]", "value": 19.9, "unit": "µg/mL"}, {"measurement": "Activity", "setting": "[11]", "value": "Non-toxic"}, {"measurement": "Activity", "setting": "[12]", "value": "inactive"}, {"measurement": "Activity", "setting": "[13]", "value": "inactive"}]}]}
